The nature of data set [1]: Permeability from basal to apical side of RRCK cells at 2 uM. It counts as ADME, cell-based, Canis lupus familiaris, MDCKII-LE. Conditions: dog, MDCK; read-out: permeability. An outline of the steps:
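Basal→apical transfer rate of test compound at 2 μM across contiguous RRCK cell monolayers, quantified by MS.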

The nature of data set [2]: Intrinsic clearance in human liver microsomes assessed per mg of protein. It is filed as ADME, Microsome. Conditions: read-out: CLH. For orientation: Microsomes from liver hold many membrane-bound enzymes, among them those of drug oxidation.
Data set [3] can be described thus: Permeability from apical to basal side of MDCK cells. It is filed as ADME, cell-based, Canis lupus familiaris. Particulars: dog, read-out: permeability. An outline of the steps: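 Test compound applied at 2 μM to contiguous cell monolayers. Apical-to-basal transfer rate quantified by mass spectrometry.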

This note sets out measurements from ChEMBL document CHEMBL2177064, “Discovery and optimization of a novel spiropyrrolidine inhibitor of β-secretase (BACE1) through fragment-based drug design” (J Med Chem, 2012).

Some results are limits rather than exact numbers.

Take `O=C(OC1CCS(=O)(=O)c2ccc(Br)cc21)[C@H]1C[C@]2(CN1)C(=O)Nc1ccccc12` (mixture of isomers): the Papp B→A at 2 µM in data set [1] stood at 49.1 ×10⁻⁶ cm/s.

With `O=C1Nc2ccccc2[C@@]12CN[C@@H](CNCc1cccc(C(F)(F)F)c1)C2`, the microsomal CLint in data set [2] was found to be 94.8 µL/min/mg.

For `CN(C(=O)[C@H]1C[C@]2(CN1)C(=O)Nc1ccccc12)C1CCOCC1`, in data set [2], the microsomal CLint was below 8 µL/min/mg. Also, in data set [1], the Papp B→A at 2 µM came to 2.92 ×10⁻⁶ cm/s.

In the case of `O=C1Nc2ccccc2[C@@]12CN[C@@H](COCc1ccccc1)C2`, the microsomal CLint in data set [2] amounted to 24.7 µL/min/mg. Further, in data set [1], the Papp B→A at 2 µM amounted to 23.9 ×10⁻⁶ cm/s.

Consider `O=C1Nc2ccccc2[C@@]12CN[C@@H](CNCc1ccccc1)C2`, for which the microsomal CLint in data set [2] is 76.7 µL/min/mg. Also, the Papp B→A at 2 µM in data set [1] was 13.5 ×10⁻⁶ cm/s.

Consider `N#CC1(OC(=O)[C@H]2C[C@]3(CN2)C(=O)Nc2ccccc23)CCCCC1`, for which the Papp B→A at 2 µM in data set [1] turned out to be 22.7 ×10⁻⁶ cm/s.

Take `COC(=O)[C@H]1C[C@]2(CN1)C(=O)Nc1ccccc12`: in data set [1], the Papp B→A at 2 µM was determined as 29.5 ×10⁻⁶ cm/s.

With `O=C(OCc1ccc(Br)cc1)[C@H]1C[C@]2(CN1)C(=O)Nc1ccccc12`, in data set [1], the Papp B→A at 2 µM was 7.11 ×10⁻⁶ cm/s.

As for `CN(C)C(=O)[C@H]1C[C@]2(CN1)C(=O)Nc1ccccc12`, the microsomal CLint in data set [2] was below 8 µL/min/mg.

Consider `O=C1Nc2ccccc2[C@@]12CN[C@@H](c1ccccc1)C2` (racemic), for which the microsomal CLint in data set [2] turned out to be 16.6 µL/min/mg. Moreover, in data set [1], the Papp B→A at 2 µM was 29.6 ×10⁻⁶ cm/s.

Regarding `O=C(OC1CCOCC1)[C@H]1C[C@]2(CN1)C(=O)Nc1ccccc12`, the Papp B→A at 2 µM in data set [1] was found to be 25 ×10⁻⁶ cm/s.

With `O=C(NCc1ccccc1)[C@H]1C[C@]2(CN1)C(=O)Nc1ccccc12`, the microsomal CLint in data set [2] worked out at 15 µL/min/mg.

Regarding `O=C1Nc2ccccc2[C@@]12CN[C@@H](CCCc1ccccc1)C2`, the microsomal CLint in data set [2] was found to be 91.3 µL/min/mg. Also, the Papp B→A at 2 µM in data set [1] stood at 11.4 ×10⁻⁶ cm/s.

Consider `N#Cc1ccc(COC(=O)[C@H]2C[C@]3(CN2)C(=O)Nc2ccccc23)cc1Br`, for which the Papp B→A at 2 µM in data set [1] stood at 10.2 ×10⁻⁶ cm/s.

On to `N#Cc1ccc(COC(=O)[C@H]2C[C@]3(CN2)C(=O)Nc2ccccc23)cc1`, for which the Papp B→A at 2 µM in data set [1] was determined as 18.4 ×10⁻⁶ cm/s.

For the molecule `O=C1Nc2ccccc2[C@]12CCNC2`, in data set [3], the Papp A→B turned out to be 12.2 ×10⁻⁶ cm/s.

As to `CNC(=O)[C@H]1C[C@]2(CN1)C(=O)Nc1ccccc12`, the microsomal CLint in data set [2] stood at 14.3 µL/min/mg. In data set [1], the Papp B→A at 2 µM worked out at 4.86 ×10⁻⁶ cm/s.

Regarding `COC(=O)N1CCC(OC(=O)[C@H]2C[C@]3(CN2)C(=O)Nc2ccccc23)CC1`, the Papp B→A at 2 µM in data set [1] stood at 20.9 ×10⁻⁶ cm/s.

With `O=C(OCc1ccccc1)[C@H]1C[C@]2(CN1)C(=O)Nc1ccccc12`, the Papp B→A at 2 µM in data set [1] was determined as 30.4 ×10⁻⁶ cm/s.
